Measurements from ChEMBL document CHEMBL4145619, “Computer-Assisted Discovery of Retinoid X Receptor Modulating Natural Products and Isofunctional Mimetics” (J Med Chem, 2018).
Activity calls are given as the source filed them. No cut-off for these calls is given here.

Assays:
Type in all cases: cell-based
[1] = biological target: T1, Peroxisome proliferator-activated receptor alpha (Homo sapiens) (UniProt Q07869); test: Transactivation of human Gal4-fused PPARalpha LBD expressed in HEK293T cells at 30 uM after 12 to 14 hrs by dual-glo luciferase assay
T1 sequence (whole entry): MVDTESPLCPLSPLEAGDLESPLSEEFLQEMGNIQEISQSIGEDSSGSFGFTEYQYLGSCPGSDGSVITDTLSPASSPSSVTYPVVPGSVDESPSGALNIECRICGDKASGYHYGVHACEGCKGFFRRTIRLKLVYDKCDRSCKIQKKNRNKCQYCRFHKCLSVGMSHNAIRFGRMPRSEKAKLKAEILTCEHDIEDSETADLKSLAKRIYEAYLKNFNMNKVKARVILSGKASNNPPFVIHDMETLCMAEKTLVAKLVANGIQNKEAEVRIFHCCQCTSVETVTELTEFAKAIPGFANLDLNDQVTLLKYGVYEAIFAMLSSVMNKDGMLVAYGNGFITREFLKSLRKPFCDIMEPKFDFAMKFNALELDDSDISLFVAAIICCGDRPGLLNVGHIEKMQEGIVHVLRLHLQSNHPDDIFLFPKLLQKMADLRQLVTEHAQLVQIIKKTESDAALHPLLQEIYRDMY
Outline: (§1)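 Single-concentration selectivity profiling in Gal4-hybrid reporter gene assays in HEK293T cells. Each nuclear receptor construct (RAR, PPAR, LXR, FXR, CAR, VDR, PXR, RXR) was tested at 30 μM.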

[2] = biological target: T2, Peroxisome proliferator-activated receptor gamma (Homo sapiens) (UniProt P37231); test: Transactivation of human Gal4-fused PPARgamma LBD expressed in HEK293T cells at 30 uM after 12 to 14 hrs by dual-glo luciferase assay; outline: as §1
T2 sequence (whole entry): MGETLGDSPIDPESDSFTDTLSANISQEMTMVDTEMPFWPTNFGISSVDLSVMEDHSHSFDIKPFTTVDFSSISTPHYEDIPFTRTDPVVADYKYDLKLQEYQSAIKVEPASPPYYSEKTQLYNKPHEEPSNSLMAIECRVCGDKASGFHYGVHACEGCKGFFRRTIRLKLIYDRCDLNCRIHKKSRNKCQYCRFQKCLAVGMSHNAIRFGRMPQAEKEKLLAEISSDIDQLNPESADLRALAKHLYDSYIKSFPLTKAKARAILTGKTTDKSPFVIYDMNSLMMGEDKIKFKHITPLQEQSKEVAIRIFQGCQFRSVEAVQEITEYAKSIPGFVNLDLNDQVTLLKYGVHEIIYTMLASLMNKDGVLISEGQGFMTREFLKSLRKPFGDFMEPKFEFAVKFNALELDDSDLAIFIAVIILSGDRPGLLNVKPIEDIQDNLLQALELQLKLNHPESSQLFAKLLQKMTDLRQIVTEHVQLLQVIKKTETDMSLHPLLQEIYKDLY

[3] = biological target: T3, Retinoic acid receptor RXR-alpha (Homo sapiens) (UniProt P19793); test: Transactivation of human Gal4-fused RXRalpha LBD expressed in HEK293T cells after 12 to 14 hrs by dual-glo luciferase assay relative to bexarotene
T3 sequence (whole entry): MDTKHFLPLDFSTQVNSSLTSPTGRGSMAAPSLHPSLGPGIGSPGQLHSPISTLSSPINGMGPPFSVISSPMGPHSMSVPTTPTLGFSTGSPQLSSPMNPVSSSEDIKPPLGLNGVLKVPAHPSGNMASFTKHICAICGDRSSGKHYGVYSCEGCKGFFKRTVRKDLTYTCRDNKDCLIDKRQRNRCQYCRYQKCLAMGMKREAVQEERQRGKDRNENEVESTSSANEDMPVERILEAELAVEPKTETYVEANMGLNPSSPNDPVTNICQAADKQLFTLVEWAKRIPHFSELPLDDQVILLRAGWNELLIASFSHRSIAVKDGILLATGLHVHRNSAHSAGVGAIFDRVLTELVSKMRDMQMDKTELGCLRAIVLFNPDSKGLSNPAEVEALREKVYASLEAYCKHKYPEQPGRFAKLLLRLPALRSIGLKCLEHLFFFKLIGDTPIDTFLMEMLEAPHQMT

[4] = biological target: Retinoid X receptor (Homo sapiens) (UniProt P28702+P48443+P19793); test: Transactivation of RXR in human HepG2 cells assessed as induction of ABCA1 mRNA expression at 30 uM after 8 hrs by qRT-PCR analysis
Sequence of Retinoid X receptor (Homo sapiens) (P28702 whole entry, looked up, one chain of several): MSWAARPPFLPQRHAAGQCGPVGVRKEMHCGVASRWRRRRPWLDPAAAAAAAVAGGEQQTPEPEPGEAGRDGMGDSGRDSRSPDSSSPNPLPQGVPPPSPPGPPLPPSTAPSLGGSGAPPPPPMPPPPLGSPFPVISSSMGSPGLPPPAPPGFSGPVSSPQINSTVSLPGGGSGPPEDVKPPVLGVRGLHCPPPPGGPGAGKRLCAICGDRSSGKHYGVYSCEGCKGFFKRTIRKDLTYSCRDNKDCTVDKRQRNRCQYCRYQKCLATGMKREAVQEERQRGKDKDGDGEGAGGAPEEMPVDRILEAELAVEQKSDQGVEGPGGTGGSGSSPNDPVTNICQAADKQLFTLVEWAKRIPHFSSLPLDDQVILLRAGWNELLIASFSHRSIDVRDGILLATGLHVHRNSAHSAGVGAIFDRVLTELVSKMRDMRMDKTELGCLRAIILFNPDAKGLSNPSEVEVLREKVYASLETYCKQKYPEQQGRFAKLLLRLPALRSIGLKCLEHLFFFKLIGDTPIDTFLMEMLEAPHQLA
Sequence of Retinoid X receptor (Homo sapiens) (P48443 whole entry, looked up, one chain of several): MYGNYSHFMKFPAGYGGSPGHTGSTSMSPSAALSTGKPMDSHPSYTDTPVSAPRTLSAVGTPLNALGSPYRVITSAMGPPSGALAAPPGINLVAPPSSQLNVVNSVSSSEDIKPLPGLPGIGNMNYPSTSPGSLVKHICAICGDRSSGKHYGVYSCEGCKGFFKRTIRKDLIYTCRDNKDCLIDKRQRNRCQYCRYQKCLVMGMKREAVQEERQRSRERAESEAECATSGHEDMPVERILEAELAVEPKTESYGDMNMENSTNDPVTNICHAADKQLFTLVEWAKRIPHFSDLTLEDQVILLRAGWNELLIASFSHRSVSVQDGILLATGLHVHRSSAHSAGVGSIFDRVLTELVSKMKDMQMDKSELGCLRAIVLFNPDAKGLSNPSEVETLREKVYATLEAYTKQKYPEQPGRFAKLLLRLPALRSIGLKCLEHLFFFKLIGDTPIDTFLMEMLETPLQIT
Outline: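 HepG2 cells were treated and ABCA1 or ApoE mRNA levels measured. Results are given as mean fold induction versus 0.1% DMSO vehicle ± SEM, n = 3. Significance was set at p < 0.05, 0.01 or 0.001.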

[5] = biological target: T4, Nuclear receptor subfamily 1 group I member 3 (Homo sapiens, UniProt Q14994); test: Transactivation of human Gal4-fused CAR LBD expressed in HEK293T cells at 30 uM after 12 to 14 hrs by dual-glo luciferase assay; outline: as §1
T4 sequence (Q14994 whole entry): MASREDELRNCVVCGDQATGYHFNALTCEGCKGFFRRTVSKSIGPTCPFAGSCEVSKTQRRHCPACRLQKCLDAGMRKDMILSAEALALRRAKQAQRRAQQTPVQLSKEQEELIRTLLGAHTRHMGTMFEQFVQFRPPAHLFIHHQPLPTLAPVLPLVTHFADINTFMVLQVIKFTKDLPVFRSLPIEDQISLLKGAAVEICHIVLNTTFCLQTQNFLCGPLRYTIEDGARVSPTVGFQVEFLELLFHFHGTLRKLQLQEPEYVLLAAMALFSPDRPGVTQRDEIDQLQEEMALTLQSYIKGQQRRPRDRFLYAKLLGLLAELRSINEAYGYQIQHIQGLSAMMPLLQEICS

[6] = biological target: T5, Nuclear receptor subfamily 1 group I member 2 (Homo sapiens, UniProt O75469); test: Transactivation of human Gal4-fused PXR LBD expressed in HEK293T cells at 30 uM after 12 to 14 hrs by dual-glo luciferase assay; outline: as §1
T5 sequence (O75469 whole entry): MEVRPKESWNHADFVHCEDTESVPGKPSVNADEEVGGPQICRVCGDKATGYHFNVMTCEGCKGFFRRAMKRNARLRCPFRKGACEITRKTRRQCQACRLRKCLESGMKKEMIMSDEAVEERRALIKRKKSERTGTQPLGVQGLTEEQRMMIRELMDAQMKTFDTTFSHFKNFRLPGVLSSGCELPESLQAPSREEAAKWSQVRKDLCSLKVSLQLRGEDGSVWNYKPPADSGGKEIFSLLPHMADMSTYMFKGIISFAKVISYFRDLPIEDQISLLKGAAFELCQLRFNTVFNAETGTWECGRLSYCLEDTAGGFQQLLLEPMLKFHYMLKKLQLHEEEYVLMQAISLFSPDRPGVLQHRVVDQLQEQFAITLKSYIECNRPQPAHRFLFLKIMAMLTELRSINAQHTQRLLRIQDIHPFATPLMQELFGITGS

Activity [1]: inactive | Activity [2]: inactive | fold change (FC) [3]: 9 | Activity [4]: Active | Activity [5]: Not Active | Activity [6]: Not Active
SMILES: CC1=C2[C@H](/C=C(\C)C(=O)O)CC[C@@H](C)[C@H]2CC1 [VALERENIC ACID]
